STAT1 blocker: STAT1 signaling inhibitors, primary screen, cell-based, HTS, luciferase reporter; NIH 3T3 STAT1-luciferase reporter, IFN-gamma, luminescence; inhibition, % at 5.5 µM; hit rate 0.35% among 200,000; AID 920, 2007;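 active = inhibition above a set limit, the mean inhibition across all tested compounds plus 3 SD, cut at about 34% in these data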
PPC-1+TRAIL kill: compounds killing PPC-1 cancer cells with TRAIL present, primary screen, TRAIL potentiator project, ATPLite luminescence, uHTS; PPC-1 cells + TRAIL, ATPLite viability luminescence; AID 1443, 2008; hit rate 0.41% among 220,000; cell killing (% activity), % at 4 µM or 5 µM;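 active = cell killing above 50% in the first pass at 4 µM, then a duplicate retest at 5 µM averaging 50% or more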
HSP90 refold inh: HSP90 inhibitors, primary screen, cell lysate, luminescence; Rabbit reticulocyte lysate, luciferase refolding luminescence, 3 h; hit rate 0.91% among 290,000; inhibition, % at 5.6 µM; Heat shock protein HSP 90 (rabbit reticulocyte lysate; luciferase refolding);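 active = inhibition above the screen-wide mean plus 3 SD, computed separately per campaign, cut at about 16% in these data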;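 note: inhibitors lower the luminescence because luciferase stays unfolded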
C8 TRAIL sens: viability loss with TRAIL in NB7+C8 cells, primary screen, TRAIL sensitizer project, cell-based, ATPlite luminescence; inhibition (viability loss, TRAIL sensitization), % at 10 µM; hit rate 1% among 360,000; AID 624354, 2012;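 active = compounds causing at least 50% loss of cell viability in the single-dose screen, relative to plate controls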
STAT3 inh: IL-6 driven STAT3 reporter inhibitors, primary screen, U3A cells, luciferase, luminescence, MLSCN library. IL-6 STAT3-luciferase reporter; host cell line lacks STAT1. inhibition, % at 5.5 µM. hit rate 0.89% among 190,000. AID 862, 2007;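 active = inhibition above the mean inhibition across all screened compounds plus 3 SD, cut at about 44% in these data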
STAT3 act: IL-6 driven STAT3 reporter potentiators, primary screen, U3A cells, luciferase, luminescence, MLSCN library. activation (% of control), % at 5.6 µM. hit rate 0.91% among 190,000. AID 871, 2007. IL-6 STAT3-luciferase reporter; 100% = signal with IL-6 EC80 alone;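 active = activation above the screen-wide mean of compound activation plus 3 SD, cut at about 130% in these data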
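Detection: reporter luminescence signal / Assay system: STAT1-lacking human U3A cells, STAT3 luciferase reporter / Incubation: compound pre-incubation 1 h before IL-6, then 6 h stimulation at 37 °C / Control set: IL-6-only high control / Read-out: % activation relative to IL-6 control / Probe or stimulus: Interleukin-6, 33 ng/mL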
Hits are given with their value; i = inactive; nt = no result shown. The list is not random: actives were taken first. Their share in the collection is about 2.3%.

SMILES	STAT1 blocker	PPC-1+TRAIL kill	HSP90 refold inh	C8 TRAIL sens	STAT3 inh	STAT3 act
O=C(COc1ccccc1)Nc1cccc(-c2ccc(N3CCOCC3)nn2)c1	nt	nt	nt	70.1	nt	nt
O=C(/C=C/c1ccc2c(c1)OCO2)Nc1c(C(=O)O)[nH]c2ccccc12	i	i	i	52	i	i
CC(C)(C)n1[nH]c2c3c(ccc2c1=O)C(=O)c1ccccc1C3=O	i	i	17	i	i	i
Cc1cc(NC2=CC(=O)C(=O)c3ccccc32)no1	nt	nt	nt	72.2	nt	nt
Cc1cccc(CN2CCC(CNC(=O)Cn3ncc4c([nH]c5ccccc54)c3=O)CC2)c1	nt	nt	i	i	nt	nt
COc1ccccc1C(=O)Nc1nc2cc3c(cc2s1)OCCO3	i	i	i	59.1	nt	nt
COc1ccc(CCNC(=O)C2CCN(C(=O)c3ccc(C(C)(C)C)cc3)CC2)cc1OC	nt	nt	i	i	nt	nt
COC(=O)Cn1c(=O)c(C(=O)CCl)c(N)n(Cc2ccccc2)c1=O	nt	i	i	82	nt	nt
FC(F)(F)c1nnc(-c2ccccc2)nc1Sc1ccccc1	i	i	i	i	i	i
Cc1ccc(NC2=CC(=O)C(=O)c3ccccc32)cc1	i	i	i	91.1	i	i
CCCn1c(C)cc(C(=O)COC(=O)c2cc(S(=O)(=O)NCC(C)C)c(Cl)cc2Cl)c1C	i	i	i	94.0	i	i
N#Cc1ccccc1NC(=O)C1SC(=Nc2ccccc2)C(C(=O)Nc2ccc(Cl)cc2)=C1N (stereo not given)	55	i	i	i	54	i
O=C(Nc1ccc(N2CCN(C(=O)c3ccccc3)CC2)cc1)c1ccc([N+](=O)[O-])o1	i	i	i	70	i	i
COc1ccc(/C=C2\SC(=S)N(CCCC(=O)N3CCN(C)CC3)C2=O)cc1	nt	nt	i	i	nt	nt
C(=N\Nc1nc2ccccc2[nH]1)/c1cccc2nccnc12	nt	i	i	i	nt	nt
O=C(NCc1ccccc1)C1CCN(C(=O)NCc2ccccc2)CC1	i	i	i	i	i	i
Cc1ccc(C(=O)O/N=C(\N)c2ccc(Br)cc2)cc1C	i	i	i	85.9	i	i
COc1ccc(NC(=S)Nc2ccc(S(=O)(=O)N3CCOCC3)cc2)c(OC)c1	i	i	i	i	i	i
CCOc1ccc(C(=O)Nc2cc(NC(=O)c3ccc(OCC)c(Cl)c3)cc(C(=O)O)c2)cc1Cl	i	i	i	i	i	i
CC1CCN(c2ccc(-c3cccc(NC(=O)c4ccco4)c3)nn2)CC1	nt	nt	nt	86.3	nt	nt
Cc1cc2ccccc2c(=O)n1CC(=O)NCC1COc2ccccc2O1 (stereo not given)	i	i	i	i	i	i
CC(C)(C)NC(=O)CSc1nc2ccccc2c(=O)[nH]1	nt	i	i	i	nt	nt
COc1cc(OC)cc(C(=O)NC(=S)Nc2nnn(C)n2)c1	nt	i	i	i	nt	nt
CCCn1c(C)cc(C(=O)COC(=O)c2cc(=O)[nH]c3ccccc23)c1C	nt	nt	nt	57.5	nt	nt
CCc1ccc(/C=C2\SC(=S)N(CCCC(=O)N3CCN(C)CC3)C2=O)cc1	nt	nt	nt	87	nt	nt
SMILES	STAT1 blocker	PPC-1+TRAIL kill	HSP90 refold inh	C8 TRAIL sens	STAT3 inh	STAT3 act
CCc1cc2c(CN3CCN(C)CC3)cc(=O)oc2cc1O	i	i	i	i	i	i
CC(C)c1ccc(/C=N/NC(=O)c2c(Cl)cnn2C)cc1	i	i	i	82.6	i	i
CC(=O)N1CCN2C(=O)C1CCCC(=O)c1cc(C(C)C)ccc12 (stereo not given)	i	i	i	i	i	i
CCOc1cc(C(=O)O/N=C(\N)c2ccccn2)cc(OCC)c1OCC	nt	nt	i	61	nt	nt
CC(=NNC(=O)c1ccccc1N)c1ccccc1O	nt	nt	nt	54	nt	nt
COc1ccccc1C1c2ccc3ccccc3c2Oc2ncn(CCN(C)C)c(=N)c21 (stereo not given)	nt	nt	i	i	nt	nt
O=C(COc1ccc(C(F)(F)F)cc1[N+](=O)[O-])Nc1cccc(C(F)(F)F)c1	i	52	i	i	i	i
O=C1N/C(=N\S(=O)(=O)Cc2ccccc2)S/C1=C/c1cc([N+](=O)[O-])ccc1O	nt	i	i	i	nt	nt
Cc1cccc([C@H](NC(=O)OC(C)(C)C)C(=O)OC(C)(C)C)c1	nt	nt	nt	i	nt	nt
Cc1onc(-c2ccccc2Cl)c1C(=O)N1CCN=C1SCc1cccnc1	i	i	i	i	i	i
Cc1nn(C)c(C(=O)N/N=C/c2ccc(Br)cc2)c1Cl	i	i	i	i	i	i
O=C(Cc1ccccc1)Nc1nnc(-c2ccco2)o1	i	i	i	i	i	i
CS(=O)(=O)N(CC(=O)NCCSCc1ccccc1)c1ccccc1Br	nt	nt	i	i	nt	nt
COc1ccc(NS(=O)(=O)NC(=O)c2c(C)n(C)c3ccccc23)cc1	nt	nt	i	i	nt	nt
COc1cc(C(=O)N2CCN(c3ccccc3F)CC2)ccc1OCC(=O)N1CCOCC1	nt	nt	nt	i	nt	nt
Oc1ccccc1C=Nc1ccccc1-c1nc2ccccc2[nH]1	i	i	i	52	i	i
CCOP(=O)(OCC)C(NC(=O)c1cc([N+](=O)[O-])cc([N+](=O)[O-])c1)C(F)(F)F (stereo not given)	i	i	i	i	i	i
O=c1oc2ccccc2cc1-c1nc2c(s1)CCc1ccccc1-2	i	i	i	i	i	133.6
CSc1ccccc1NC(=O)c1cnccn1	i	i	i	i	i	i
O=C(NC12CC3CC(CC(C3)C1)C2)c1ccco1	nt	nt	i	i	nt	nt
COC(=O)C(C)Sc1nc2c([nH]c3ccccc32)c(=O)n1C (stereo not given)	i	i	i	i	i	133
O=C(/C=C/c1ccccc1O)c1ccc(Cl)cc1	i	i	i	i	i	135
Cc1nnc(NC(=O)c2ccc3ccccc3n2)s1	i	i	i	i	i	136
O=C(c1ccccc1)N1CCN(C(=O)c2cc3ccccc3oc2=O)CC1	nt	nt	i	i	nt	nt
COc1ccccc1N(C(=O)CCl)c1cn(C(C)=O)c2ccccc12	nt	i	i	92.5	nt	nt
SMILES	STAT1 blocker	PPC-1+TRAIL kill	HSP90 refold inh	C8 TRAIL sens	STAT3 inh	STAT3 act
Cc1cccc(/C(N)=N/OC(=O)c2ccoc2C)c1	nt	nt	i	90.9	nt	nt
CCOC(=O)N1CCC(NC(=O)c2sc3nc4n(c(=O)c3c2C)CCCC4)CC1	i	i	i	i	i	i
COc1ccnc(Oc2ccc(F)cc2)c1-c1ncn[nH]1	i	i	i	i	i	i
Cc1ccc(NC(=O)c2sc3nc(CCl)[nH]c(=O)c3c2C)c(C)c1	i	i	i	54.5	i	i
O=C(C[C@@H]1C/C=C/CC[C@H](Cc2ccc(F)cc2)C(=O)OC[C@@H](Cc2ccccc2)NC1=O)N[C@H](CO)Cc1ccccc1	nt	nt	nt	76.8	nt	nt
CCOC(=O)/C(C#N)=C/C=C1/C=CC=CN1C	nt	i	i	i	nt	nt

Assay outcomes deposited in PubChem by several laboratories.
